The source made the active and inactive calls. No cut-off for these calls is given here.
Key:
Rattus norvegicus [1] = assay: Antidiabetic activity in streptozotocin-nicotinamide-induced NIDDM Wistar rat model assessed as reduction in blood glucose level at 50 mg/kg administered intragastrically measured at 5 hrs post dose relative to control; format: functional; parameters: scale not given: the % may be the effect or the level left; details: route intragastric
How it was run: (§1)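 Streptozotocin–nicotinamide-induced diabetic rats received one intragastric dose (test agent 50 mg/Kg; glibenclamide 5 mg/Kg as hypoglycemic control). Blood glucose was sampled at 0, 1, 3, 5 and 7 h after dosing. Change was expressed as percentage variation of glycemia from zero hour, negative meaning a decrease. Values are mean ± SEM (n = 6), compared with a control group.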

3T3-L1 [2] = assay: Increase in PPARalpha mRNA expression mouse 3T3L1 cells at 10 uM after 24 hrs by SYBR Green-based expression analysis relative to control; format: functional, cell-based
Rattus norvegicus [3] = assay: Antidiabetic activity in streptozotocin-nicotinamide-induced NIDDM Wistar rat model assessed as reduction in blood glucose level at 50 mg/kg administered intragastrically measured at 1 hr post dose relative to control; format: functional; parameters: scale not given: the % may be the effect or the level left; details: route intragastric; how it was run: as §1
Rattus norvegicus [4] = assay: Antidiabetic activity in streptozotocin-nicotinamide-induced NIDDM Wistar rat model assessed as reduction in blood glucose level at 50 mg/kg administered intragastrically measured at 7 hrs post dose relative to control; format: functional; parameters: scale not given: the % may be the effect or the level left; details: route intragastric; how it was run: as §1
Rattus norvegicus [5] = assay: Antidiabetic activity in streptozotocin-nicotinamide-induced NIDDM Wistar rat model assessed as reduction in blood glucose level at 50 mg/kg administered intragastrically measured at 3 hrs post dose relative to control; format: functional; parameters: scale not given: the % may be the effect or the level left; details: route intragastric; how it was run: as §1
3T3-L1 [6] = assay: Increase in PPARgamma mRNA expression mouse 3T3L1 cells at 10 uM after 24 hrs by SYBR Green-based expression analysis relative to control; format: functional
3T3-L1 [7] = assay: Increase in Glut-4 mRNA expression mouse 3T3L1 cells at 10 uM after 24 hrs by SYBR Green-based expression analysis relative to control; format: functional
Rattus norvegicus [8] = assay: Antidiabetic activity in streptozotocin-nicotinamide-induced NIDDM Wistar rat model assessed as reduction in blood glucose level at 5 mg/kg administered intragastrically measured at 3 hrs post dose relative to control; format: functional; parameters: scale not given: the % may be the effect or the level left; details: route intragastric; how it was run: as §1
Rattus norvegicus [9] = assay: Antidiabetic activity in streptozotocin-nicotinamide-induced NIDDM Wistar rat model assessed as reduction in blood glucose level at 5 mg/kg administered intragastrically measured at 1 hr post dose relative to control; format: functional; parameters: scale not given: the % may be the effect or the level left; details: route intragastric; how it was run: as §1
Rattus norvegicus [10] = assay: Antidiabetic activity in streptozotocin-nicotinamide-induced NIDDM Wistar rat model assessed as reduction in blood glucose level at 5 mg/kg administered intragastrically measured at 7 hrs post dose relative to control; format: functional; parameters: scale not given: the % may be the effect or the level left; details: route intragastric; how it was run: as §1
Rattus norvegicus [11] = assay: Antidiabetic activity in streptozotocin-nicotinamide-induced NIDDM Wistar rat model assessed as reduction in blood glucose level at 5 mg/kg administered intragastrically measured at 5 hrs post dose relative to control; format: functional; parameters: scale not given: the % may be the effect or the level left; details: route intragastric; how it was run: as §1

SMILES	Activity (Rattus norvegicus [1])	Activity (3T3-L1 [2])	Activity (Rattus norvegicus [3])	Activity (Rattus norvegicus [4])	Activity (Rattus norvegicus [5])	fold change (FC) (3T3-L1 [6])	fold change (FC) (3T3-L1 [7])	Activity (Rattus norvegicus [8])	Activity (Rattus norvegicus [9])	Activity (Rattus norvegicus [10])	Activity (Rattus norvegicus [11])
CCOC(=O)COc1ccc(NC(=O)COc2ccc(/C=C3\SC(=O)NC3=O)cc2)cc1	36.7%	inactive	4.4%	31%	20.5%	2	2				
O=C(O)COc1ccc(NC(=O)COc2ccc(/C=C3\SC(=O)NC3=O)cc2)cc1		inactive				2	2				
COc1ccc(Cl)cc1C(=O)NCCc1ccc(S(=O)(=O)NC(=O)NC2CCCCC2)cc1 [GLYBURIDE]								36.3%	20.5%	43.6%	37.5%

— ChEMBL document CHEMBL3351797, “Synthesis, in vitro and in silico studies of a PPARγ and GLUT-4 modulator with hypoglycemic effect” (2014)
